Columns and labels:
[1] = target: T1, Muscarinic acetylcholine receptor M4 (Homo sapiens) (UniProt P08173); assay: Agonist potency at muscarinic M4 receptor in guinea pig lung strips; format: functional; conditions: Cavia porcellus, target entry is the homologue from another species
T1 sequence (whole entry): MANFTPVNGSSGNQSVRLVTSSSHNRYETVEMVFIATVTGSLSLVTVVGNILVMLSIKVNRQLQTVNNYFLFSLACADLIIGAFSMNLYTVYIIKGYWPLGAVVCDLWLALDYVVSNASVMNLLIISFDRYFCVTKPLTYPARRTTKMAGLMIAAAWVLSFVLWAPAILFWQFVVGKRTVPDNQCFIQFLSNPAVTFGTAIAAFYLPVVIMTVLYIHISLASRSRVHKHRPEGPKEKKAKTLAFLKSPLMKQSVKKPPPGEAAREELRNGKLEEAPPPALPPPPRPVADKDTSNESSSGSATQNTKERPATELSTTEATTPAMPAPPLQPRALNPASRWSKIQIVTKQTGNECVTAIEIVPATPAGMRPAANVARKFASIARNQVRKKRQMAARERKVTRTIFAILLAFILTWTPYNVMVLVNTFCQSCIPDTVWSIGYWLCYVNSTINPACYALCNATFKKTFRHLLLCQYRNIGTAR
Method in brief: (§1)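 Isolated guinea pig tissue contractions, measured against arecaidine propargyl ester control curves. Agonists: cumulative dose-response curve after a 30 min wash, responses as % of the control maximum. Antagonists: 60 min incubation, then a new agonist curve. Parallel time-control tissues were run. Values expressed as pD2 (-log ED50) with intrinsic activity, or as pKb (-log Kb).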

[2] = target: T2, Muscarinic acetylcholine receptor M2 (Homo sapiens, UniProt P08172); assay: Binding affinity to cloned human muscarinic M2 receptor expressed in CHO cells; format: cell-based
T2 sequence (P08172 whole entry): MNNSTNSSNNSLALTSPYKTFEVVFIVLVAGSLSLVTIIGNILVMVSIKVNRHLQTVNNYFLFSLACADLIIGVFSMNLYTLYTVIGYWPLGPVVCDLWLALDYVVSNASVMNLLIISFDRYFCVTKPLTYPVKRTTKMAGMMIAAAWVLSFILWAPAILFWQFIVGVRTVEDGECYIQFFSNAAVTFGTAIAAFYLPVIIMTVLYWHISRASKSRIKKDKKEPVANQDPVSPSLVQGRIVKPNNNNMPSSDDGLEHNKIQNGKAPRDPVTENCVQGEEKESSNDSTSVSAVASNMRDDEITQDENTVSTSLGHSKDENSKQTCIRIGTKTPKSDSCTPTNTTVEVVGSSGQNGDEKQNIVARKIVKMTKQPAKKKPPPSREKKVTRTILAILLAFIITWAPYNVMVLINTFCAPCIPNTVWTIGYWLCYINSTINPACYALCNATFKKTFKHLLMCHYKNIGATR
Method in brief: (§2)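 Membranes from CHO cells stably expressing human hm2, hm4 or hm5 receptors, at 70, 50 and 25 µg/mL protein respectively. 0.2 nM [3H]NMS displaced by unlabelled ligand for 120 min at room temperature, in 25 mM sodium phosphate with 5 mM MgCl2, pH 7.4. Rapid filtration, then scintillation counting. Mean of at least three experiments.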

[3] = target: T3, Muscarinic acetylcholine receptor M1 (Homo sapiens) (UniProt P11229); assay: Agonist potency at muscarinic M1 receptor in rabbit vas deferens; format: functional, tissue-based; conditions: Oryctolagus cuniculus, target entry is the homologue from another species
T3 sequence (whole entry): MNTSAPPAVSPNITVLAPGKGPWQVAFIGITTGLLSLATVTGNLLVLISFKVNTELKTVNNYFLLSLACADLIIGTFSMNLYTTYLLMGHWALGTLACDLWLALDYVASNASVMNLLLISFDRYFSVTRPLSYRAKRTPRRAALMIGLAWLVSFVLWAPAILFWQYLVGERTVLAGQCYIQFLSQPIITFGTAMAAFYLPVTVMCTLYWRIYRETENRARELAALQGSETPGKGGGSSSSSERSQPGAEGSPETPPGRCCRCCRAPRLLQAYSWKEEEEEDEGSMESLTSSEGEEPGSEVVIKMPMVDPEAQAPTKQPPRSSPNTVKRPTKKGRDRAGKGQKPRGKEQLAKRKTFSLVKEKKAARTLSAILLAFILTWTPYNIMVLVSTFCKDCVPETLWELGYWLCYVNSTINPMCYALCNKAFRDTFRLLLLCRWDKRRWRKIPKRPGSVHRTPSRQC
Method in brief: (§3)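 Field-stimulated (0.1 ms, 2 Hz, 10-15 V), contractions recorded isometrically after 1 h equilibration. Cumulative dose-response curves against p-Cl-McN-A-343 reference. Antagonists incubated 60 min before the repeat curve. Reported as pD2 (-log ED50) with intrinsic activity, or as pKb.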

[4] = target: T4, Muscarinic acetylcholine receptor M5 (Homo sapiens, UniProt P08912); assay: Binding affinity to cloned human muscarinic M5 receptor expressed in CHO cells; format: cell-based; method in brief: as §2
T4 sequence (P08912 whole entry): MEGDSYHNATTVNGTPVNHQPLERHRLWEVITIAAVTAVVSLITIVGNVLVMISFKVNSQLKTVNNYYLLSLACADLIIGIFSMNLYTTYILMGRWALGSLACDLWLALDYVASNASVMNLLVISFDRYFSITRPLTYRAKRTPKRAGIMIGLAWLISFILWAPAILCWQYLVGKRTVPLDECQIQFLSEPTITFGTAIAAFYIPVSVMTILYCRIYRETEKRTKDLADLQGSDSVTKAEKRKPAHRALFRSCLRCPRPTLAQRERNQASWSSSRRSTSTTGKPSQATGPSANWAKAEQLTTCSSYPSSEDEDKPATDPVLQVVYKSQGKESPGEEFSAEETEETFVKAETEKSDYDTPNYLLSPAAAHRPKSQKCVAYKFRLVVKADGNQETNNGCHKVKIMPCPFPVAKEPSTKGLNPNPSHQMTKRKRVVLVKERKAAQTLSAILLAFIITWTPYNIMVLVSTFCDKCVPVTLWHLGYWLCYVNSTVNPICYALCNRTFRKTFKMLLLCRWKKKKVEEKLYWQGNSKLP

[5] = target: T5, Muscarinic acetylcholine receptor M2 (Homo sapiens) (UniProt P08172); assay: Agonist potency at muscarinic M2 receptor in guinea pig atrium; format: functional, tissue-based; conditions: Cavia porcellus; Cardiac atrium; target entry is the homologue from another species
T5 sequence (whole entry): T2 sequence (P08172 whole entry)
Method in brief: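 Guinea pig left atria in PSS at 30 °C, paced by square-wave pulses (1 ms, 1 Hz, 5-10 V). Inotropic force recorded isometrically after 2 h equilibration, with cumulative dose-response curves to arecaidine propargyl ester as reference. Antagonists incubated 60 min after a 30 min wash, then the curve was repeated. Values given as pD2 with intrinsic activity, or as pKb.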

[6] = target: Muscarinic acetylcholine receptor M3 (Homo sapiens, UniProt P20309); assay: Binding affinity to cloned human muscarinic M3 receptor expressed in CHO cells; format: cell-based
Chain of Muscarinic acetylcholine receptor M3 (P20309 whole entry): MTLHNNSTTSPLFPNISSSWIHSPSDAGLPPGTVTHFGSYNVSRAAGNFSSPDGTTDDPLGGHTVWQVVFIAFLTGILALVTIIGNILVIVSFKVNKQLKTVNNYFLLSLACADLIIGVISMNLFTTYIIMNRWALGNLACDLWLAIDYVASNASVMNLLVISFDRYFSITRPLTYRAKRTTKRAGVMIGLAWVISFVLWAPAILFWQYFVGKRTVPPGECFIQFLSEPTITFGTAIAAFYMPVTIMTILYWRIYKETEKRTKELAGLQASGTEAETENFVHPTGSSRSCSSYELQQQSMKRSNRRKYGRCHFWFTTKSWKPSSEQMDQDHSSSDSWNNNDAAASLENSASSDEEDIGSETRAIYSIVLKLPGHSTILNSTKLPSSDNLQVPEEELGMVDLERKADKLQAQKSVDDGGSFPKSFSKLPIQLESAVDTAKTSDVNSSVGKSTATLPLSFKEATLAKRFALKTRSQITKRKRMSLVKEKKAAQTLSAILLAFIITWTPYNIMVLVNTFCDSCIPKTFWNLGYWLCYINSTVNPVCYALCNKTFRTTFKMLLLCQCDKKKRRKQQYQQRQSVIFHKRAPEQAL

[7] = target: Muscarinic acetylcholine receptor M3 (Cavia porcellus) (UniProt Q8VH26); assay: Agonist potency at muscarinic M3 receptor in guinea pig ileum; format: functional, tissue-based; method in brief: as §1
Chain of Muscarinic acetylcholine receptor M3 (Cavia porcellus) (Q8VH26 1-587): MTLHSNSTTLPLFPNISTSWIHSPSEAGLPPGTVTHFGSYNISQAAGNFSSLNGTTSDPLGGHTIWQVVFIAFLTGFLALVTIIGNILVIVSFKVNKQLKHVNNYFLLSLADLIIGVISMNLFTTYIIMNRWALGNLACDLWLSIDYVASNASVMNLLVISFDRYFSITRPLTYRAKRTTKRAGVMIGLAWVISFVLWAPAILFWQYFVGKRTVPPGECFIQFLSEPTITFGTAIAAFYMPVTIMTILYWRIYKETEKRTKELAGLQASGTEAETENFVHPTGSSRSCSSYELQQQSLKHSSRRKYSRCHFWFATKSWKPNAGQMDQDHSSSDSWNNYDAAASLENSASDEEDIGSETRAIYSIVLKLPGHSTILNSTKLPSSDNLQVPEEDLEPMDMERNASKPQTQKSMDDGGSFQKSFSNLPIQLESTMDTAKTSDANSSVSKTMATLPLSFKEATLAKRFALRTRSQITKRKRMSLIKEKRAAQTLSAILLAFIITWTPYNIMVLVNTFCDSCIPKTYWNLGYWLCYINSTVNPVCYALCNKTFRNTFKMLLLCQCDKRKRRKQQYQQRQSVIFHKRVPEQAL

[8] = target: T6, Muscarinic acetylcholine receptor M4 (Homo sapiens, UniProt P08173); assay: Binding affinity to cloned human muscarinic M4 receptor expressed in CHO cells; format: cell-based; method in brief: as §2
T6 sequence (P08173 whole entry): T1 sequence (whole entry)

[9] = target: T7, Muscarinic acetylcholine receptor M1 (Homo sapiens, UniProt P11229); assay: Binding affinity to cloned human muscarinic M1 receptor expressed in CHO cells; format: cell-based
T7 sequence (P11229 whole entry): T3 sequence (whole entry)

[10] = target: T5, Muscarinic acetylcholine receptor M2 (Homo sapiens); assay: Efficacy of agonist at muscarinic M2 receptor in guinea pig atrium as ratio of Ka/ED50; format: functional, tissue-based; conditions: Cavia porcellus; Cardiac atrium; target entry is the homologue from another species
Method in brief: (§4)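 Functional affinity constants (Ka) obtained in the atrium and ileum preparations. Full agonists: Furchgott-Bursztyn method. Partial agonists: Waud method, comparing their concentration-response curves with arecaidine propargyl ester, with equieffective concentrations read graphically. Ka was then related to ED50.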

[11] = target: T1, Muscarinic acetylcholine receptor M4 (Homo sapiens); assay: Antagonist affinity at muscarinic M4 receptor in guinea pig lung strips; format: functional; conditions: Cavia porcellus, target entry is the homologue from another species; method in brief: as §1
[12] = target: Muscarinic acetylcholine receptor M3 (Cavia porcellus) (UniProt Q8VH26); assay: Efficacy of agonist at muscarinic M3 receptor in guinea pig ileum as ratio of Ka/ED50; format: functional, tissue-based; method in brief: as §4
[13] = target: T3, Muscarinic acetylcholine receptor M1 (Homo sapiens); assay: Antagonist affinity at muscarinic M1 receptor in rabbit vas deferens; format: functional, tissue-based; conditions: Oryctolagus cuniculus, target entry is the homologue from another species; method in brief: as §3

Row | Structure (SMILES) | pD2 [1] | Ki [2] | pD2 [3] | Ki [4] | Activity [5] | pD2 [5] | Ki [6] | Activity [7] | pD2 [7] | Ki [8] | Ki [9] | -logKa [5] | Ratio [10] | pKb [11] | -logKa [7] | Ratio [12] | pKb [13]
1 | C#CCOC(=O)C1=CCCN(C)C1 [ARECAIDINE PROPARGYL ESTER] | 5.56 | 0.0871 µM | 7.14 | 0.933 µM | 1 | 8.67 | 0.851 µM | 1 | 7.64 | 0.977 µM | 1.23 µM |  |  |  |  |  | 
2 | C[N+](C)(C)CC#CCOC(=O)Nc1ccc(Cl)cc1 |  | 3.24 µM | 6.33 | 3.8 µM |  |  | 2.4 µM |  |  | 9.12 µM | 1.95 µM |  |  |  |  |  | 
3 | C[C@@H]1O[C@H]([C@@H]2CCC[N+]2(C)C)C[S@@+]1[O-] |  | 15.5 µM |  | 33.9 µM | 0.56 | 6.37 | 33.9 µM | 0.54 | 4.62 | 46.8 µM | 93.3 µM | 4.64 | 58 | < 5 | 4.59 | 1 | < 5
